Results as given in ChEMBL document CHEMBL3351311 (ACS Med Chem Lett, 2014).
≈ marks a conversion by molar mass, not a printed value.

Experiments:
[1] = Ratio of drug level in brain to plasma in rat at 10 mg/kg, po after 30 mins; format: ADME, organism-based; parameters: dose 10 mg/kg, route oral; settings: read-out: BPR
[2] = Drug level in rat brain at 10 mg/kg, po after 30 mins; format: ADME, organism-based; parameters: dose 10 mg/kg, route oral; settings: read-out: Drug uptake
[3] = Plasma concentration in rat at 10 mg/kg, po after 30 mins; format: ADME, organism-based; parameters: dose 10 mg/kg, route oral
[4] = Selectivity index, ratio of IC50 for rat PDE10A to IC50 for human PDE2A
[5] = molecular target: T1, cAMP and cAMP-inhibited cGMP 3',5'-cyclic phosphodiesterase 10A (Rattus norvegicus, UniProt Q9QYJ6); assay: Inhibition of rat PDE10A expressed in Sf9 cells incubated for 60 mins using [3H]-cAMP substrate by scintillation counting method
T1 sequence (Q9QYJ6 whole entry): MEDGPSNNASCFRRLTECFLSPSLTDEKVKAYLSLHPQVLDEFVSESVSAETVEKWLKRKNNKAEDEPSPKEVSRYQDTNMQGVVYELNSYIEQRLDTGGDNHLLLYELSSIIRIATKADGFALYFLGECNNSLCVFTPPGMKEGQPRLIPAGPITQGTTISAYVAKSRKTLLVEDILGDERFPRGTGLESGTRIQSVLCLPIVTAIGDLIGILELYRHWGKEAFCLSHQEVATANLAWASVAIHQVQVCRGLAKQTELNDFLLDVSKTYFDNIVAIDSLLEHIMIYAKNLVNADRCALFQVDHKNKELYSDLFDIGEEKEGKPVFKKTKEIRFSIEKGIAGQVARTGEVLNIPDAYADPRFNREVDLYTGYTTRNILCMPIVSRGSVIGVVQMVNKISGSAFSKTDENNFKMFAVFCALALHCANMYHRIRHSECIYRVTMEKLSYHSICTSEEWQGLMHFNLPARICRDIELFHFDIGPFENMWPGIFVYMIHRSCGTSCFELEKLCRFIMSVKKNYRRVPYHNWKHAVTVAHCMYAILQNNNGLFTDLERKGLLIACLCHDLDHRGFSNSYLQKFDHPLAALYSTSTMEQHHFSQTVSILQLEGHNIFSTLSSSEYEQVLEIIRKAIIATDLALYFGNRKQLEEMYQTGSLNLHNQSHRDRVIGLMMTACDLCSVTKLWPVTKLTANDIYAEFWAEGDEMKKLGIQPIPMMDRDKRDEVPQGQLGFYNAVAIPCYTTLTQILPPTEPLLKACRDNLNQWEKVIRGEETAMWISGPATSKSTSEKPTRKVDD

[6] = system: Rattus norvegicus; assay: Increase in cGMP levels in Wistar rat striatum at 10 mg/kg, sc after 1 hr; format: functional; settings: route subcutaneous
In short: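 Rats were dosed 10 mg/kg s.c., and striatal cGMP was measured 1 h later against vehicle-dosed animals. Five independent experiments were run (n = 4–5 each), reported as % of vehicle with range.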

[7] = molecular target: High affinity 3',5'-cyclic-AMP phosphodiesterase 7A (Homo sapiens, UniProt Q13946)
[8] = Volume of distribution at steady state in Sprague-Dawley rat at 2.5 mg/kg, iv; format: ADME, organism-based; parameters: dose 2.5 mg/kg, route intravenous; settings: in vivo, read-out: Vdss
In short: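 Rats received an intravenous injection at 2.5 mg/kg. Plasma kinetics were followed and parameters reported as mean (SD).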

[9] = Stability in human liver microsomes assessed as parent compound remaining after 15 mins; format: ADME; settings: read-out: Stability
In short: (§1)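 Incubated with human or rat liver microsomes for 15 min. Result is the percent of parent compound remaining.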

[10] = molecular target: Cytochrome P450 2C19 (Homo sapiens, UniProt P33261); assay: Inhibition of CYP2C19 in human liver microsomes; format: ADME
In short: (§2)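 CYP2C19 and 3A4 were tested in a human liver microsomal CYP inhibition assay, with IC50 determination.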

[11] = AUC (0 to infinity) in Sprague-Dawley rat at 2.5 mg/kg, iv; format: ADME, organism-based; parameters: time infinity, dose 2.5 mg/kg, route intravenous; settings: plasma
In short: (§3)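 Rats received 2.5 mg/kg i.v. Plasma kinetic parameters (t1/2, Cl, Vdss, AUC0-inf) are reported as mean (SD).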

[12] = molecular target: Cytochrome P450 3A4 (Homo sapiens, UniProt P08684); assay: Inhibition of CYP3A4 in human liver microsomes; format: ADME; in short: as §2
[13] = system: Plasma; assay: Free drug concentration in Sprague-Dawley rat brain at 10 mg/kg, sc after 1 hr; format: ADME, organism-based; parameters: dose 10 mg/kg, route subcutaneous; settings: in vivo
In short: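 Free brain level at 1 h after a 10 mg/kg s.c. dose. Total brain concentration was corrected with the measured unbound brain fraction (Fub) and the unbound fraction to plasma proteins (Fup).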

[14] = Half life in Sprague-Dawley rat at 10 mg/kg, sc; format: ADME, organism-based; parameters: dose 10 mg/kg, route subcutaneous; settings: in vivo
In short: (§4)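 Male Sprague-Dawley rats, fed (n = 3), given 10 mg/kg s.c. as a 1 mg/mL solution in 20% HP-β-CD, pH 7.0. Plasma kinetic parameters are reported as mean (SD).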

[15] = Tmax in Sprague-Dawley rat at 10 mg/kg, sc; format: ADME, organism-based; parameters: dose 10 mg/kg, route subcutaneous; settings: in vivo
In short: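 Fed male Sprague-Dawley rats (n = 3) were dosed subcutaneously at 10 mg/kg, formulated at 1 mg/mL in 20% HP-β-CD, pH 7.0. Plasma kinetics were followed and reported as mean (SD).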

[16] = system: Salmonella typhimurium; assay: Mutagenicity in Salmonella typhimurium at <125 ug/mL by Ames-2 test; format: toxicity, organism-based; settings: salmonella enterica subsp. enterica serovar typhimurium
In short: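 In vitro colorimetric bacterial mutagenicity assay, adapted from the AMESII Mutagenicity Assay kit.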

[17] = AUC (0 to infinity) in Sprague-Dawley rat at 10 mg/kg, sc; format: ADME, organism-based; parameters: time infinity, dose 10 mg/kg, route subcutaneous; settings: plasma; in short: as §4
[18] = molecular target: Dual specificity calcium/calmodulin-dependent 3',5'-cyclic nucleotide phosphodiesterase 1A (Homo sapiens, UniProt P54750); assay: Inhibition of human PDE1A by scintillation counting method
In short: (§5)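 IC50 values were calculated from experiments each run at eight concentrations.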

[19] = system: Plasma; assay: Plasma concentration in Sprague-Dawley rat at 10 mg/kg, sc after 24 hrs; format: ADME, organism-based; parameters: dose 10 mg/kg, route subcutaneous; settings: in vivo, BLD = below limit of detection
In short: (§6)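 Male Sprague-Dawley rats, fed (n = 3), dosed 10 mg/kg s.c. at 1 mg/mL in 20% HP-β-CD, pH 7.0. Plasma (ng/mL) and brain (ng/g) levels were measured at 0.5, 1, 2, 4, 7 and 24 h, each with SD. The brain/plasma ratio is computed at each time point.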

[20] = system: Brain; assay: Drug level in Sprague-Dawley rat brain at 10 mg/kg, sc after 24 hrs; format: ADME, organism-based; parameters: dose 10 mg/kg, route subcutaneous; settings: in vivo, BLD = below limit of detection; in short: as §6
[21] = system: Rattus norvegicus; assay: Effect on cAMP levels in Wistar rat striatum at 10 mg/kg, sc after 1 hr; format: functional; settings: route subcutaneous
[22] = molecular target: cGMP-specific 3',5'-cyclic phosphodiesterase (Homo sapiens, UniProt O76074); assay: Inhibition of human PDE5A3 expressed in Sf9 cells by scintillation counting method; in short: as §5
[23] = molecular target: High affinity cGMP-specific 3',5'-cyclic phosphodiesterase 9A (Homo sapiens, UniProt O76083)
[24] = molecular target: cGMP-inhibited 3',5'-cyclic phosphodiesterase 3B (Homo sapiens, UniProt Q13370); assay: Inhibition of human PDE3B by scintillation counting method; in short: as §5
[25] = Formulatability in 10% beta-HP-CD at pH 3.6; format: physicochemical; settings: read-out: Activity
In short: (§7)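 Formulatability in mg/mL, tested in three vehicles: water at pH 3.6, 10% β-HP-CD at pH 3.6, and 20% HP-β-CD at pH 7.0.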

[26] = molecular target: Phosphodiesterase 6; assay: Inhibition of human PDE6AB expressed in Sf9 cells by scintillation counting method; in short: as §5
[27] = Stability in rat liver microsomes assessed as parent compound remaining after 15 mins; format: ADME; settings: read-out: Stability; in short: as §1
[28] = Ratio of drug level in brain to plasma of Sprague-Dawley rat at 10 mg/kg, sc after 1 hr; format: ADME, organism-based; parameters: dose 10 mg/kg, route subcutaneous; settings: read-out: BPR; in short: as §6
[29] = Formulatability in 20% beta-HP-CD at pH 7.0; format: physicochemical; settings: read-out: Activity; in short: as §7
[30] = Ratio of drug level in brain to plasma of Sprague-Dawley rat at 10 mg/kg, sc after 2 hrs; format: ADME, organism-based; parameters: dose 10 mg/kg, route subcutaneous; settings: read-out: BPR; in short: as §6
[31] = Ratio of drug level in brain to plasma of Sprague-Dawley rat at 10 mg/kg, sc after 4 hrs; format: ADME, organism-based; parameters: dose 10 mg/kg, route subcutaneous; settings: read-out: BPR; in short: as §6
[32] = Clearance in Sprague-Dawley rat at 2.5 mg/kg, iv; format: ADME, organism-based; parameters: dose 2.5 mg/kg, route intravenous; settings: in vivo; in short: as §3
[33] = Half life in Sprague-Dawley rat at 2.5 mg/kg, iv; format: ADME, organism-based; parameters: dose 2.5 mg/kg, route intravenous; settings: in vivo; in short: as §3
[34] = molecular target: 3',5'-cyclic-AMP phosphodiesterase 4D (Homo sapiens, UniProt Q08499); assay: Inhibition of human PDE4D by scintillation counting method; in short: as §5
[35] = system: Rattus norvegicus; assay: In-vivo occupancy at PDE2 in sc dosed Wistar rat brain using [3H]labeled compound in presence of 2.5 mg/kg, sc PDE10 inhibitor MP10; format: functional, organism-based; parameters: dose 2.5 mg/kg, route subcutaneous
In short: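 Male Wistar rats (n = 3 per dose) were dosed s.c., co-administered with MP10 at 2.5 mg/kg s.c. Ex vivo autoradiography was done on brain slices with the tritiated compound. Occupancy is the inhibition of specific [3H] binding relative to vehicle-treated animals, and ED50 was derived against dose.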

[36] = Unbound fraction in Sprague-Dawley rat plasma at 10 mg/kg, sc; format: ADME, organism-based; parameters: dose 10 mg/kg, route subcutaneous
[37] = Ratio of drug level in brain to plasma of Sprague-Dawley rat at 10 mg/kg, sc after 7 hrs; format: ADME, organism-based; parameters: dose 10 mg/kg, route subcutaneous; settings: read-out: BPR; in short: as §6
[38] = Unbound fraction in Sprague-Dawley rat brain at 10 mg/kg, sc; format: ADME, organism-based; parameters: dose 10 mg/kg, route subcutaneous
[39] = Ratio of drug level in brain to plasma of Sprague-Dawley rat at 10 mg/kg, sc after 0.5 hrs; format: ADME, organism-based; parameters: dose 10 mg/kg, route subcutaneous; settings: read-out: BPR; in short: as §6
[40] = Formulatability in water at pH 3.6; format: physicochemical; settings: read-out: Activity; in short: as §7
[41] = Cmax in Sprague-Dawley rat at 10 mg/kg, sc; format: ADME, organism-based; parameters: dose 10 mg/kg, route subcutaneous; settings: in vivo; in short: as §4
[42] = molecular target: Dual 3',5'-cyclic-AMP and -GMP phosphodiesterase 11A (Homo sapiens, UniProt Q9HCR9); assay: Inhibition of human PDE11A4 expressed in Sf9 cells by scintillation counting method; in short: as §5
Sequence of Dual 3',5'-cyclic-AMP and -GMP phosphodiesterase 11A (Q9HCR9 whole entry): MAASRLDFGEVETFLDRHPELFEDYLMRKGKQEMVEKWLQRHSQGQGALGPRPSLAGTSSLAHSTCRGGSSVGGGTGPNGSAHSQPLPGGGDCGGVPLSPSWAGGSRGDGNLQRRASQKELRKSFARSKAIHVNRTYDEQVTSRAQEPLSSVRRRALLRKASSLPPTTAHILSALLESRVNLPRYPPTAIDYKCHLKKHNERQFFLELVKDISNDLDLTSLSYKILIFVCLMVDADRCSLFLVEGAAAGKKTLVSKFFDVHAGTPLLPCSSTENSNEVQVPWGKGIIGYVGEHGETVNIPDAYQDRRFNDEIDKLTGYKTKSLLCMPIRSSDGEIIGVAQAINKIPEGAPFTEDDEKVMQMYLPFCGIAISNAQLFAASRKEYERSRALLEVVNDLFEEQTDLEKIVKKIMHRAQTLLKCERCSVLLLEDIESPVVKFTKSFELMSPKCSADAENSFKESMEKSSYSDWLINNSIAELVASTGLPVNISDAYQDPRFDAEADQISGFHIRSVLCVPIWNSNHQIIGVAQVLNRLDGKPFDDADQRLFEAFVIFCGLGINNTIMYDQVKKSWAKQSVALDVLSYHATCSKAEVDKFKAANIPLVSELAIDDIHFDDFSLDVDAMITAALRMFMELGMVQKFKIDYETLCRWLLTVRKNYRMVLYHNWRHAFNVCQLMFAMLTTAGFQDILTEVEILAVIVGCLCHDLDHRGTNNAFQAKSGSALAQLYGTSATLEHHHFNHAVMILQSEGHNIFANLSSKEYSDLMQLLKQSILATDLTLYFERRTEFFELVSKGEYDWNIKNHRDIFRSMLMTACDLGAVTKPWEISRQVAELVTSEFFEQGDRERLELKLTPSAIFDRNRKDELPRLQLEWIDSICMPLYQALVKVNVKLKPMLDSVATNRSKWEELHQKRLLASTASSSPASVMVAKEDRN

Sequence of cGMP-inhibited 3',5'-cyclic phosphodiesterase 3B (Q13370 whole entry): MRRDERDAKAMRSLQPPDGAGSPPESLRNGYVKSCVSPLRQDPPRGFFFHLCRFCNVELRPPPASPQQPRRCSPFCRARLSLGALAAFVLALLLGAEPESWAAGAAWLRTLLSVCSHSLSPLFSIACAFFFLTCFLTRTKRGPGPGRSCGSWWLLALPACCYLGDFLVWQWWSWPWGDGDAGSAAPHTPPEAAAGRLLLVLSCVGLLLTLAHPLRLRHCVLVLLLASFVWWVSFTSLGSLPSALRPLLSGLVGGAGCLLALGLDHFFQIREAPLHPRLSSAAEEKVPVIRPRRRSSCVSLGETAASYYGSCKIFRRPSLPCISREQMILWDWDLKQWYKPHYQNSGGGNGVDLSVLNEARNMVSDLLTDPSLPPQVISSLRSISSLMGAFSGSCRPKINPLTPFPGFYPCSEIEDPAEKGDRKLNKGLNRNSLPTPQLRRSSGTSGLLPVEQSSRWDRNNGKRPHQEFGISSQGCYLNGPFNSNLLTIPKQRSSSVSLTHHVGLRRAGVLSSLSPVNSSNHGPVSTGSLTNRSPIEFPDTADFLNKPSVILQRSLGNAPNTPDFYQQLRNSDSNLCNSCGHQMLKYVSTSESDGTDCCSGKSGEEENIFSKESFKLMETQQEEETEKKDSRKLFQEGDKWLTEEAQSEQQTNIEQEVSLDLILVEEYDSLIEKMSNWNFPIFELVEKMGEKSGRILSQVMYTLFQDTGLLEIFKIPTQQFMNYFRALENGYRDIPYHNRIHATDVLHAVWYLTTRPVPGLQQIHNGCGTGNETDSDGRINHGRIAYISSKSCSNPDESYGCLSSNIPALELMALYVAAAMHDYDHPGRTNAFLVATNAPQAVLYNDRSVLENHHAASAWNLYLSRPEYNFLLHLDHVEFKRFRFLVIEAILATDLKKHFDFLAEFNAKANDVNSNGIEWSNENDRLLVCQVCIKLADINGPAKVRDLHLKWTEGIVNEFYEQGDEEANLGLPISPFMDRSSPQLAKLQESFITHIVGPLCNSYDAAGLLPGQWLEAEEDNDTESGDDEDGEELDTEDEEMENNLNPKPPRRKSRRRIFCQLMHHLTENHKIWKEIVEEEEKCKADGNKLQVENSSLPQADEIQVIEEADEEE
Sequence of 3',5'-cyclic-AMP phosphodiesterase 4D (Q08499 whole entry): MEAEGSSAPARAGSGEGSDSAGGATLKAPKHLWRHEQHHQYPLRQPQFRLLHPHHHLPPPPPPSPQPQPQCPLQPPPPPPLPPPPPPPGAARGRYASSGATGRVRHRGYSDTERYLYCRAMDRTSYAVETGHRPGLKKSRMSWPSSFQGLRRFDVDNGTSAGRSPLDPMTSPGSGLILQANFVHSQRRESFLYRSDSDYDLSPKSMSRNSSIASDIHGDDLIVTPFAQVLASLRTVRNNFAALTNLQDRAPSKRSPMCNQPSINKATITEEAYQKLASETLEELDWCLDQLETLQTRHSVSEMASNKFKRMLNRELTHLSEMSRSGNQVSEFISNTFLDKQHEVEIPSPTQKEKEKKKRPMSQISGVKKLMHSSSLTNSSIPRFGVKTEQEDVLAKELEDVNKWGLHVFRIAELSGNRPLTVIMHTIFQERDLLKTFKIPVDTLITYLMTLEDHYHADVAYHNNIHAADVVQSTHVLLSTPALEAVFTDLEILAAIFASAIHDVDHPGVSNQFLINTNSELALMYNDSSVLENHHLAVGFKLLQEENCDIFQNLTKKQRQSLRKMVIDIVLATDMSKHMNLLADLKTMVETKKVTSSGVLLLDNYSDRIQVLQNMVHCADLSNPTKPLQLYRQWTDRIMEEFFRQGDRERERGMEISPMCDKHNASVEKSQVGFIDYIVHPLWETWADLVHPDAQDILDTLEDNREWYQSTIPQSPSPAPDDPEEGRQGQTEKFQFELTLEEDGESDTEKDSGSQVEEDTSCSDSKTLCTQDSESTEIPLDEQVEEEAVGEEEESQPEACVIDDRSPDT
Sequence of Cytochrome P450 3A4 (P08684 whole entry): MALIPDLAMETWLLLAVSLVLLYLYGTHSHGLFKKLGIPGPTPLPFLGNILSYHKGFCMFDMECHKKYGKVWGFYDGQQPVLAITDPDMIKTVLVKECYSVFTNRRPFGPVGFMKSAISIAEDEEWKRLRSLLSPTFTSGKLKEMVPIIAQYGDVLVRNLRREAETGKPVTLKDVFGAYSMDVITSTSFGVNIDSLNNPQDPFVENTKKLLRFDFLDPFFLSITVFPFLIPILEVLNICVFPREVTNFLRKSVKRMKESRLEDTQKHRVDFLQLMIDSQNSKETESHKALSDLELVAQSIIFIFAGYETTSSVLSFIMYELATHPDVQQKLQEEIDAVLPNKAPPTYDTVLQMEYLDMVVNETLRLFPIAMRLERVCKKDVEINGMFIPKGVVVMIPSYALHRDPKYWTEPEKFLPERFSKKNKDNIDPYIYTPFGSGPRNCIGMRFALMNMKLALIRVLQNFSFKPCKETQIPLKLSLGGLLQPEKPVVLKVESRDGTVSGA
Sequence of High affinity cGMP-specific 3',5'-cyclic phosphodiesterase 9A (O76083 whole entry): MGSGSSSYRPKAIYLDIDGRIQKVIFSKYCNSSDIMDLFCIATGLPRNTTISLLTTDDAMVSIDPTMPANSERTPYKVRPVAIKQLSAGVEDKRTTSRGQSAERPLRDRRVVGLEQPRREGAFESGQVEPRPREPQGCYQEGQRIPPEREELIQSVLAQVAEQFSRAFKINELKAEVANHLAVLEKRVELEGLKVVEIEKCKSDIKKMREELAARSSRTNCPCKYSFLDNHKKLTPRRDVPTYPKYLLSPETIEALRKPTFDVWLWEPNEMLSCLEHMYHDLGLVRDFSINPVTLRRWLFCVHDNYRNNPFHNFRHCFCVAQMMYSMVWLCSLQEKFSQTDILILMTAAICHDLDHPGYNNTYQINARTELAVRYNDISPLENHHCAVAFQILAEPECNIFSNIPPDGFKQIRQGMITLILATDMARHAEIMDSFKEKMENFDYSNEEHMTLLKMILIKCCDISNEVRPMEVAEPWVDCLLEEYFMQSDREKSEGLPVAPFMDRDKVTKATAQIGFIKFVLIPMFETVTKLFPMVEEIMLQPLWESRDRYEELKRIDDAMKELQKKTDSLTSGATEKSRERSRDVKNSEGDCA
Sequence of Cytochrome P450 2C19 (P33261 whole entry): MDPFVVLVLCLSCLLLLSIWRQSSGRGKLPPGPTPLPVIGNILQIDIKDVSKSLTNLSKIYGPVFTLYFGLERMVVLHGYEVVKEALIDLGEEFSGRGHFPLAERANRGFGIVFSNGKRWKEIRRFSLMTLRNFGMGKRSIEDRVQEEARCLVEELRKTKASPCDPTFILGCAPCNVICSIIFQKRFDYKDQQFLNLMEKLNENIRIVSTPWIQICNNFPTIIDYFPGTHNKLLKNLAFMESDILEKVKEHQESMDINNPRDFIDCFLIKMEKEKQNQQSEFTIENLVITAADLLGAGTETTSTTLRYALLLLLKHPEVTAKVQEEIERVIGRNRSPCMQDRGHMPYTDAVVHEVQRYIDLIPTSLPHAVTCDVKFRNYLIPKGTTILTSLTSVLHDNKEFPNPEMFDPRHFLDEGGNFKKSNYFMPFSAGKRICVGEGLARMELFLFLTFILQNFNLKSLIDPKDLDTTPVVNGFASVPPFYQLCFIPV
Sequence of High affinity 3',5'-cyclic-AMP phosphodiesterase 7A (Q13946 whole entry): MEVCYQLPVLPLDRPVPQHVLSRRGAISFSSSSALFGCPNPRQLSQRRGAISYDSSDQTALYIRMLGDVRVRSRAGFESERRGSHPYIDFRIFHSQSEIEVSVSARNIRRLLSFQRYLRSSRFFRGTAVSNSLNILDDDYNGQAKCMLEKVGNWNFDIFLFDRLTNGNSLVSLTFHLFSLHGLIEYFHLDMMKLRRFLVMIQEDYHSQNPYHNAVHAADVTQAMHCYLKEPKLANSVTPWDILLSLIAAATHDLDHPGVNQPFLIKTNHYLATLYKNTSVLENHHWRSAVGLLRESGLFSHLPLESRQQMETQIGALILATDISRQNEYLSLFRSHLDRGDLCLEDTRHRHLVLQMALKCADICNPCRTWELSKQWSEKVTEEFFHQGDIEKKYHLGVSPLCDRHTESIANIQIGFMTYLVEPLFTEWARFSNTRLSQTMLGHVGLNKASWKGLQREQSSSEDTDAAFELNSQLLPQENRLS

COc1ccc(Cc2nn3c([C@@H](CCCc4ccccc4)[C@@H](C)O)nc(C)c3c(=O)[nH]2)cc1OC
Kp at 0.5 h [1]: 0.05
concentration at 0.5 h [2]: 3.6 ng/g
concentration at 0.5 h [3]: 72.9 ng/mL

Cc1nc2ccc(CN3CCOCC3)cc2n2c(-c3ccccc3Cl)nnc12
Ratio IC50 [4]: 13

COc1ccc(Cl)c(-c2nnc3c(C)nc4ccc(CN5CCOCC5)cc4n23)c1
IC50 [5]: 0.106 µM

Cc1nc2ccc(CN3CCOCC3)cc2n2c(-c3cncc(OC(C)C)c3)nnc12
IC50 [5]: > 10 µM

CCCCOc1cncc(-c2nnc3c(C)nc4ccc(CN5CCOCC5)cc4n23)c1
Activity [6]: 251%
IC50 [7]: > 10 µM
Vd [8]: 2.7 L/kg
remaining at 0.25 h [9]: 0%
IC50 [10]: > 10 µM
AUC(0-inf) [11]: 305 ng·h/mL
IC50 [12]: > 10 µM
Drug uptake(free) [13]: 67 nM
half-life [14]: 60 min
Tmax [15]: 40.2 min
Activity [16]: Non-toxic
AUC(0-inf) [17]: 1670 ng·h/mL
IC50 [18]: > 10 µM
Cp [19]: BLD
Drug uptake [20]: BLD
Activity [21]: 109%
IC50 [22]: > 10 µM
IC50 [23]: > 10 µM
IC50 [24]: > 10 µM
solubility [25]: 15 mg/mL (≈ 34.7 mM)
IC50 [26]: > 10 µM
remaining at 0.25 h [27]: 0%
Kp at 1 h [28]: 1.1
solubility [29]: 16 mg/mL (≈ 37 mM)
Kp at 2 h [30]: 1.1
Kp at 4 h [31]: 1.1
clearance [32]: 130 mL/min/kg
half-life [33]: 18.6 min
IC50 [34]: > 10 µM
EC50 [35]: 0.021 µM
ED50 ([35]; sc, route subcutaneous): 4.3 mg/kg
fraction unbound [36]: 0.31
Kp at 7 h [37]: 0.93
fraction unbound [38]: 0.14
Kp at 0.5 h [39]: 1.4
solubility [40]: 4 mg/mL (≈ 9.25 mM)
Cmax [41]: 658 ng/mL
IC50 [42]: 2.14 µM
